Laboratory results reported in ChEMBL document CHEMBL4354845, “Discovery and Structure-Activity Relationships of Nociceptin Receptor Partial Agonists That Afford Symptom Ablation in Parkinson's Disease Models” (J Med Chem, 2020).
Active and inactive are the calls of the source. The rule behind the calls is not given here.

Key:
[1] = Apparent permeability across apical to basolateral side in human Caco2 cells by HPLC-MS/MS analysis; type: ADME, cell-based; conditions: Caco-2
Outline: (§1)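 Caco-2 monolayers, two-way permeability (apical→basolateral and basolateral→apical), compound monitored by HPLC/MS/MS and reported as Papp (10^-6 cm/s). Papp >1.0x10^-6 cm/s with efflux ratio <3 classed as high permeability/no efflux.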

[2] = Apparent permeability across basolateral to apical side in human Caco2 cells by HPLC-MS/MS analysis; type: ADME, cell-based; conditions: Caco-2; outline: as §1
[3] = Apparent permeability across apical to basolateral side in dog MDCK-MDR1 cells by HPLC-MS/MS analysis; type: ADME, cell-based, Canis lupus familiaris
Outline: (§2)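 MDR1-MDCK monolayers, bidirectional permeability (A→B and B→A), compound quantified by HPLC/MS/MS and expressed as Papp (10^-6 cm/s). Efflux ratio B–A/A–B. High BBB permeability taken as Papp A–B >3.0 with efflux ratio <3; efflux ratio >3 counted as high efflux.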

[4] = Apparent permeability across basolateral to apical side in dog MDCK-MDR1 cells by HPLC-MS/MS analysis; type: ADME, cell-based, Canis lupus familiaris; outline: as §2
[5] = Stability in human liver microsomes assessed as half life at 1 uM incubated for 60 mins by LC-MS/MS analysis; type: ADME, Microsome
Outline: (§3)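 Compound at 1 µM incubated at 37°C with liver microsomes in 100 mM potassium phosphate pH 7.4 and 5 mM MgCl2. Reaction started with 1 mM NADPH, sampled at 30, 45 and 60 min and quenched with acetonitrile/0.1% formic acid. Parent loss measured by LC-MS against t=0 with propranolol internal standard. Half-life from single-phase exponential fit, in duplicate.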

[6] = Stability in rat liver microsomes assessed as half life at 1 uM incubated for 60 mins by LC-MS/MS analysis; type: ADME, Microsome; outline: as §3
[7] = Cmax in Sprague-Dawley rat plasma at 3 mg/kg, sc measured upto 8 hrs by LC-MS/MS analysis; type: ADME, organism-based; parameters: dose 3 mg/kg, route subcutaneous
Outline: (§4)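 Male Sprague-Dawley rats (250–300 g) given a single s.c. dose of 3 mg/kg (2 mL/kg) as a 1.5 mg/ml solution in 5% dimethylacetamide/95% of 30% SBECD. Plasma (K2-EDTA) and brain collected at 0.5, 1, 2, 4 and 8 h. Brain homogenised 1:4 w/v in water. Terfenadine internal standard, positive-ion ESI LC-MS/MS. Noncompartmental analysis, linear trapezoidal AUC to 8 h. Brain values are total.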

[8] = Tmax in Sprague-Dawley rat plasma at 3 mg/kg, sc measured upto 8 hrs by LC-MS/MS analysis; type: ADME, organism-based; outline: as §4
[9] = AUClast in Sprague-Dawley rat plasma at 3 mg/kg, sc measured upto 8 hrs by LC-MS/MS analysis; type: ADME, organism-based; parameters: dose 3 mg/kg, time < 8 hr, route subcutaneous; outline: as §4
[10] = Half life in Sprague-Dawley rat plasma at 3 mg/kg, sc measured upto 8 hrs by LC-MS/MS analysis; type: ADME, organism-based; outline: as §4
[11] = Cmax in Sprague-Dawley rat brain at 3 mg/kg, sc measured upto 8 hrs by LC-MS/MS analysis; type: ADME, organism-based; parameters: dose 3 mg/kg, route subcutaneous; outline: as §4
[12] = Tmax in Sprague-Dawley rat brain at 3 mg/kg, sc measured upto 8 hrs by LC-MS/MS analysis; type: ADME, organism-based; outline: as §4
[13] = AUClast in Sprague-Dawley rat brain at 3 mg/kg, sc measured upto 8 hrs by LC-MS/MS analysis; type: ADME, organism-based; parameters: time < 8 hr, dose 3 mg/kg, route subcutaneous; outline: as §4
[14] = Half life in Sprague-Dawley rat brain at 3 mg/kg, sc measured upto 8 hrs by LC-MS/MS analysis; type: ADME, organism-based; outline: as §4
Rattus norvegicus [15] = assay: Anti-parkinson's disease activity in 6-OHDA-induced hemi-lesioned Sprague-Dawley rat model of Parkinson's disease assessed as reduction in immobility time at 0.01 to 1 mg/kg, ip administered for 3 days and measured after 20 mins of compound administration by bar test; type: functional, organism-based
Outline: (§5)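 Rats received unilateral 6-OHDA (8 µg freebase) into the medial forebrain bundle and were enrolled if they made >7 ipsilateral turns/min after D-amphetamine 5 mg/kg i.p. They were trained to reproducible performance, then given acute i.p. doses or vehicle (saline + 5% Tween 80, 1% DMSO) with 3-day washouts. Contralateral paw scored at 20 and 90 min in bar and drag tests. Rotarod started at 5 rpm, rising 5 rpm/180 s, expressed as % of control. Analysis by two-way ANOVA with Bonferroni.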

Rattus norvegicus [16] = assay: Anti-parkinson's disease activity in 6-OHDA-induced hemi-lesioned Sprague-Dawley rat model of Parkinson's disease assessed as increase in stepping activity at 0.01 to 1 mg/kg, ip administered for 3 days and measured after 90 mins of compound administration by drag test; type: functional, organism-based; outline: as §5
Rattus norvegicus [17] = assay: Anti-parkinson's disease activity in 6-OHDA-induced hemi-lesioned Sprague-Dawley rat model of Parkinson's disease assessed as increase in time spent on rotarod at 0.01 to 1 mg/kg, ip administered for 3 days and measured after 20 mins of compound administration by rotarod test; type: functional, organism-based; outline: as §5
Rattus norvegicus [18] = assay: Anti-parkinson's disease activity in Sprague-Dawley rat model of L-DOPA-induced dyskinesia at 0.1 to 3 mg/kg, ip administered for 3 days; type: functional, organism-based
Rattus norvegicus [19] = assay: Anti-parkinson's disease activity in Sprague-Dawley rat model of L-DOPA-induced dyskinesia at 0.01 to 1 mg/kg, ip administered for 3 days; type: functional, organism-based
[20] = Stability in mouse liver microsomes assessed as half life at 1 uM incubated for 60 mins by LC-MS/MS analysis; type: ADME, Microsome; outline: as §3
Rattus norvegicus [21] = assay: Anti-parkinson's disease activity in 6-OHDA-induced hemi-lesioned Sprague-Dawley rat model of Parkinson's disease assessed as reduction in immobility time at 0.1 to 3 mg/kg, ip administered for 3 days and measured after 20 mins of compound administration by bar test; type: functional; parameters: scale not given: the % may be the effect or the level left; outline: as §5
Rattus norvegicus [22] = assay: Anti-parkinson's disease activity in 6-OHDA-induced hemi-lesioned Sprague-Dawley rat model of Parkinson's disease assessed as increase in stepping activity at 0.1 to 3 mg/kg, ip administered for 3 days and measured after 90 mins of compound administration by drag test; type: functional, organism-based; outline: as §5
Rattus norvegicus [23] = assay: Anti-parkinson's disease activity in 6-OHDA-induced hemi-lesioned Sprague-Dawley rat model of Parkinson's disease assessed as increase in time spent on rotarod at 0.1 to 3 mg/kg, ip administered for 3 days and measured after 20 mins of compound administration by rotarod test; type: functional; outline: as §5

Compound	Papp A→B [1]	Papp B→A [2]	Papp A→B [3]	Papp B→A [4]	half-life at 1 µM [5]	half-life at 1 µM [6]	Cmax [7]	Tmax [8]	AUC(0-t) at 8 h [9]	half-life [10]	Cmax [11]	Tmax [12]	AUC(0-t) at 8 h [13]	half-life [14]	Activity (Rattus norvegicus [15])	Activity (Rattus norvegicus [16])	Activity (Rattus norvegicus [17])	Activity (Rattus norvegicus [18])	Activity (Rattus norvegicus [19])	half-life at 1 µM [20]	other results
CC(C)[C@H]1CC[C@@H](N2CCC(n3cc(CN)c4ccccc43)CC2)CC1	4.64 ×10⁻⁶ cm/s	4.92 ×10⁻⁶ cm/s	0.34 ×10⁻⁶ cm/s	14.4 ×10⁻⁶ cm/s	> 1 h	> 1 h	529 nM	0.5 h	1 µM·h	2.61 h	956 nM	4 h	6.13 µM·h	10.8 h	Active	Active	Active	inactive	inactive		
CC(C)[C@H]1CC[C@@H](N2CCC(N3CCc4ccccc43)CC2)CC1	30 ×10⁻⁶ cm/s	25 ×10⁻⁶ cm/s	26.8 ×10⁻⁶ cm/s	33.8 ×10⁻⁶ cm/s			456 nM	0.5 h	1.25 µM·h	2.13 h	3070 nM	0.5 h	6.7 µM·h	2.71 h	Active	Active	Active	inactive	inactive	0.0467 h	
CC(C)[C@H]1CC[C@@H](N2CCC(n3cc(CCN)c4ccccc43)CC2)CC1.Cl.Cl	4.36 ×10⁻⁶ cm/s	6.49 ×10⁻⁶ cm/s	0.6 ×10⁻⁶ cm/s	22.1 ×10⁻⁶ cm/s																> 1 h	
CC(C)[C@H]1CC[C@@H](N2CCC(n3ccc4ccccc43)CC2)CC1	24 ×10⁻⁶ cm/s	19.1 ×10⁻⁶ cm/s	28.8 ×10⁻⁶ cm/s	15.2 ×10⁻⁶ cm/s	0.0883 h	0.0967 h	626 nM	1 h	1.96 µM·h	2.19 h	4170 nM	0.5 h	10.1 µM·h	2.43 h				inactive	inactive		Activity (Rattus norvegicus [21]): 25%; Activity (Rattus norvegicus [22]): Active; Activity (Rattus norvegicus [23]): 20%
